ChEMBL document CHEMBL4359899, “Synthesis, evaluation and structural investigations of potent purple acid phosphatase inhibitors as drug leads for osteoporosis” (Eur J Med Chem, 2019)

Assays:
[1] = Inhibition of human PAP assessed as dephosphorylation of 4-methylumbelliferyl phosphate to 4-methylumbelliferone using 4-methylumbelliferyl phosphate as substrate measured for 15 mins by micro-fluorescence detector method
[2] = Solubility of the compound in 25% DMSO; format: physicochemical
[3] = species: Sus scrofa; experiment: Competitive inhibition of pig PAP using varying levels of pNPP as substrate measured at pH 4.9 by UV-vis spectrophotometric analysis
Procedure, shortened: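 Purified pig PAP, first reduced to the FeIII-FeII form (0.77 mM β-mercaptoethanol, 10 min, 37 °C), at 8.4 nM. p-NPP 1–15 mM in 0.1 M acetate pH 4.9 with 25% DMSO, 25 °C. p-Nitrophenol formation read at 405 nm (Δε 342.9 mol−1 L cm−1). Inhibitor concentration varied; Kic fitted by non-linear regression to a general inhibition equation.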

[4] = target: T1, Fe(3+)-Zn(2+) purple acid phosphatase (Phaseolus vulgaris) (UniProt P80366); experiment: Competitive inhibition of red kidney bean PAP using varying levels of pNPP as substrate measured at pH 6.2 by UV-vis spectrophotometric analysis
T1 sequence (whole entry): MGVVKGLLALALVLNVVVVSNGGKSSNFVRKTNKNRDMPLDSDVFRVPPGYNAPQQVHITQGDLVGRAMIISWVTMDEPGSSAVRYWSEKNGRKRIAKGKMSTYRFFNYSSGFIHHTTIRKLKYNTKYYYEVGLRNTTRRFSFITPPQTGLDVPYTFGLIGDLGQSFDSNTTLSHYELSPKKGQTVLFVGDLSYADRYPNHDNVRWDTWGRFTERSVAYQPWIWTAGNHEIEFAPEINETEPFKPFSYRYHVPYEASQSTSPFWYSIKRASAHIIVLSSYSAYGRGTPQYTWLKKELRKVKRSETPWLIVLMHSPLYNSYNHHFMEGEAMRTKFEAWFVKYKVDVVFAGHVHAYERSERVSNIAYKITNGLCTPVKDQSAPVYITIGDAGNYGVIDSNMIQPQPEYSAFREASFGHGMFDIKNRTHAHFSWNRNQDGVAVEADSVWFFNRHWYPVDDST
Procedure, shortened: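 Red kidney bean PAP (rkbPAP), purified, at 8.4 nM. p-NPP 1–15 mM in 0.1 M MES pH 6.2 with 25% DMSO, 25 °C. p-Nitrophenol formation followed at 405 nm (Δε 1834.4 mol−1 L cm−1). Inhibitor concentration varied; competitive constant Kic from non-linear regression using a general inhibition equation.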

SMILES	solubility [2]	Kic [3]	Kic [4]	IC50 [1]
O=C(c1ccccc1)C(C(=O)c1ccccc1)(c1cccc2ccccc12)P(=O)(O)O	–	–	–	1.4 µM
CCCCCCCCCCCCCCOC(c1cccc2ccccc12)P(=O)(O)O (racemic)	Soluble	1.1 µM	0.2 µM	–
CCCCCCCCCCCCOC(c1cccc2ccccc12)P(=O)(O)O (racemic)	Soluble	0.7 µM	4.5 µM	–
CCCCCCCCCCCCCCCCOC(c1cccc2ccccc12)P(=O)(O)O (racemic)	Soluble	0.6 µM	0.4 µM	–

Continued, in another order:

solubility [2]	Kic [3]	Kic [4]	SMILES	IC50 [1]
Soluble	0.2 µM	0.5 µM	CCCCCCCCCCCCCCCCCCOC(c1cccc2ccccc12)P(=O)(O)O (racemic)	–
Soluble	4.4 µM	0.8 µM	CCCCCCCCCCCCCCCCCCCCOC(c1cccc2ccccc12)P(=O)(O)O (racemic)	–
Soluble	62 µM	14 µM	CCCCCCCCCCCCCCCCCCCCCCOC(c1cccc2ccccc12)P(=O)(O)O (racemic)	–
